Test results: ChEMBL document CHEMBL5303300, “EUbOPEN Chemogenomics Library - Multiplex” (2023)
Where “and” joins values, the source holds several entries; their conditions need not be identical. Identical values can stand only once.

How the values were obtained:
U2OS = experiment: Multiplex assay against U2OS; type: toxicity, cell-based; conditions: human, number of replicates 2
In short: (§1)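 At seeding, live cells were stained with Hoechst33342, BioTracker Green Microtubule Cytoskeleton Dye, MitoTracker Red and Annexin V Alexa Fluor 680. After compound addition they were imaged on a CQ1 microscope at 37°C and 5% CO2, and CellPathfinder machine-learning gating sorted them into Hoechst high-intensity objects or normal cells, with normal cells further split into healthy, pyknosed or fragmented nuclei and pyknosed cells into mitotic or apoptotic. Tubulin, mitochondrial-mass and membrane-permeability phenotypes are given as per cents of cells with healthy nuclei.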

Fibroblast = experiment: Multiplex assay against human fibroblast; type: toxicity, cell-based; conditions: number of replicates 2; in short: as §1
[1] = 24 h, 10 µM, compound concentration 10 uM
[2] = 48 h, 1 µM, compound concentration 1 uM
[3] = 48 h, 10 µM, compound concentration 10 uM
[4] = 12 h, 1 µM, compound concentration 1 uM
[5] = 12 h, 10 µM, compound concentration 10 uM
[6] = 24 h, 1 µM, compound concentration 1 uM

Cn1cc(-c2ccc(N(C(=O)NCc3ccccc3)[C@H]3CC[C@H](Nc4ccc(C#N)cn4)CC3)cc2)ccc1=O
Population Fragmented Nuclei (%) (U2OS; [1]): 8% and 11%
Population Healthy Nuclei (%) (U2OS; [1]): 31%
Population Hoechst High Intensity Objects (%) (U2OS; [1]): 0%
Population Membrane Permeable-Phenotype (%) (U2OS; [1]): 36% and 21%
Population Mitochondria Different-Phenotype (%) (U2OS; [1]): 27% and 46%
Population Mitotic Cells (%) (U2OS; [1]): 9% and 24%
Population Normal (%) (U2OS; [1]): 100% and 99%
Population Pyknosed Nuclei (%) (U2OS; [1]): 60% and 56%
Population Tubulin-Different-Phenotype (%) (U2OS; [1]): 36% and 69%
Population Apoptotic (%) (U2OS; [2]): 85% and 68%
Population Healthy Nuclei (%) (U2OS; [2]): 65% and 88%
Population Hoechst High Intensity Objects (%) (U2OS; [2]): 0%
Population Membrane Permeable-Phenotype (%) (U2OS; [2]): 2% and 1%
Population Mitochondria Different-Phenotype (%) (U2OS; [2]): 0%
Population Mitotic Cells (%) (U2OS; [2]): 14% and 31%
Population Normal (%) (U2OS; [2]): 100%
Population Pyknosed Nuclei (%) (U2OS; [2]): 11% and 8%
Population Tubulin-Different-Phenotype (%) (U2OS; [2]): 70% and 85%
Population Apoptotic (%) (U2OS; [3]): 78% and 88%
Population Fragmented Nuclei (%) (U2OS; [3]): 30% and 10%
Population Healthy Nuclei (%) (U2OS; [3]): 23% and 24%
Population Hoechst High Intensity Objects (%) (U2OS; [3]): 0% and 2%
Population Membrane Permeable-Phenotype (%) (U2OS; [3]): 40% and 37%
Population Mitochondria Different-Phenotype (%) (U2OS; [3]): 40% and 37%
Population Mitotic Cells (%) (U2OS; [3]): 21% and 11%
Population Normal (%) (U2OS; [3]): 100% and 97%
Population Pyknosed Nuclei (%) (U2OS; [3]): 45% and 65%
Population Tubulin-Different-Phenotype (%) (U2OS; [3]): 40% and 52%
Population Apoptotic (%) (Fibroblast; [4]): 46%
Population Fragmented Nuclei (%) (Fibroblast; [4]): 8% and 18%
Population Healthy Nuclei (%) (Fibroblast; [4]): 72% and 60%
Population Hoechst High Intensity Objects (%) (Fibroblast; [4]): 0%
Population Membrane Permeable-Phenotype (%) (Fibroblast; [4]): 6%
Population Mitochondria Different-Phenotype (%) (Fibroblast; [4]): 1% and 2%
Population Mitotic Cells (%) (Fibroblast; [4]): 53%
Population Normal (%) (Fibroblast; [4]): 100%
Population Pyknosed Nuclei (%) (Fibroblast; [4]): 19% and 21%
Population Tubulin-Different-Phenotype (%) (Fibroblast; [4]): 9% and 11%
Total Cell Count (Fibroblast; [4]): 155 and 181
Population Apoptotic (%) (Fibroblast; [5]): 39% and 40%
Population Fragmented Nuclei (%) (Fibroblast; [5]): 8% and 9%
Population Healthy Nuclei (%) (Fibroblast; [5]): 55% and 72%
Population Hoechst High Intensity Objects (%) (Fibroblast; [5]): 0%
Population Membrane Permeable-Phenotype (%) (Fibroblast; [5]): 16% and 14%
Population Mitochondria Different-Phenotype (%) (Fibroblast; [5]): 3%
Population Mitotic Cells (%) (Fibroblast; [5]): 60% and 59%
Population Normal (%) (Fibroblast; [5]): 99%
Population Pyknosed Nuclei (%) (Fibroblast; [5]): 36% and 18%
Population Tubulin-Different-Phenotype (%) (Fibroblast; [5]): 75% and 55%
Total Cell Count (Fibroblast; [5]): 249 and 273
Population Apoptotic (%) (Fibroblast; [6]): 38% and 48%
Population Fragmented Nuclei (%) (Fibroblast; [6]): 12% and 15%
Population Healthy Nuclei (%) (Fibroblast; [6]): 73% and 64%
Population Hoechst High Intensity Objects (%) (Fibroblast; [6]): 0%
Population Membrane Permeable-Phenotype (%) (Fibroblast; [6]): 4% and 7%
Population Mitochondria Different-Phenotype (%) (Fibroblast; [6]): 0% and 1%
Population Mitotic Cells (%) (Fibroblast; [6]): 61% and 51%
Population Normal (%) (Fibroblast; [6]): 99%
Population Pyknosed Nuclei (%) (Fibroblast; [6]): 14% and 20%
Population Tubulin-Different-Phenotype (%) (Fibroblast; [6]): 11%
Total Cell Count (Fibroblast; [6]): 149 and 180
Population Apoptotic (%) (Fibroblast; [1]): 54% and 81%
Population Fragmented Nuclei (%) (Fibroblast; [1]): 10%
Population Healthy Nuclei (%) (Fibroblast; [1]): 44% and 47%
Population Hoechst High Intensity Objects (%) (Fibroblast; [1]): 0%
Population Membrane Permeable-Phenotype (%) (Fibroblast; [1]): 18%
Population Mitochondria Different-Phenotype (%) (Fibroblast; [1]): 7% and 5%
Population Mitotic Cells (%) (Fibroblast; [1]): 45% and 18%
Population Normal (%) (Fibroblast; [1]): 99%
Population Pyknosed Nuclei (%) (Fibroblast; [1]): 44% and 42%
Population Tubulin-Different-Phenotype (%) (Fibroblast; [1]): 79% and 63%
Total Cell Count (Fibroblast; [1]): 231 and 271
Population Apoptotic (%) (Fibroblast; [2]): 76% and 60%
Population Fragmented Nuclei (%) (Fibroblast; [2]): 17% and 16%
Population Healthy Nuclei (%) (Fibroblast; [2]): 68%
Population Hoechst High Intensity Objects (%) (Fibroblast; [2]): 0%
Population Membrane Permeable-Phenotype (%) (Fibroblast; [2]): 5% and 2%
Population Mitochondria Different-Phenotype (%) (Fibroblast; [2]): 0%
Population Mitotic Cells (%) (Fibroblast; [2]): 23% and 39%
Population Normal (%) (Fibroblast; [2]): 100%
Population Pyknosed Nuclei (%) (Fibroblast; [2]): 13% and 15%
Population Tubulin-Different-Phenotype (%) (Fibroblast; [2]): 8% and 5%
Total Cell Count (Fibroblast; [2]): 154 and 186
Population Apoptotic (%) (Fibroblast; [3]): 71% and 83%
Population Fragmented Nuclei (%) (Fibroblast; [3]): 8% and 15%
Population Healthy Nuclei (%) (Fibroblast; [3]): 36% and 28%
Population Hoechst High Intensity Objects (%) (Fibroblast; [3]): 0% and 1%
Population Membrane Permeable-Phenotype (%) (Fibroblast; [3]): 26% and 22%
Population Mitochondria Different-Phenotype (%) (Fibroblast; [3]): 8% and 2%
Population Mitotic Cells (%) (Fibroblast; [3]): 28% and 16%
Population Normal (%) (Fibroblast; [3]): 99% and 98%
Population Pyknosed Nuclei (%) (Fibroblast; [3]): 54% and 56%
Population Tubulin-Different-Phenotype (%) (Fibroblast; [3]): 78% and 65%
Total Cell Count (Fibroblast; [3]): 233 and 237
